Tests used:
Mus musculus [1] = assay: Antidepressant activity in po dosed ICEM:CET (SPF Caw) mouse assessed as antagonism of reserpine-induced blepharospasm administered via gavage 30 mins before reserpine challenge measured 1 hr after reserpine treatment; assay type: functional; conditions: Mus musculus, ICEM:CET(SPF Caw), po; read-out: ED50
Procedure, shortened: (§1)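 Groups of ten male mice (18-22 g), fasted 9 h with water until 2 h pre-test. Oral gavage in 0.5% Methocel at doses below the 25 mg/kg screen, 30 min before reserpine 2.5 mg/kg ip. Blepharospasm scored blind at 1 h, rectal temperature at 4 h. ED50 estimated by eye-fit linear plots on semilogarithmic paper.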

Mus musculus [2] = assay: Antidepressant activity in po dosed ICEM:CET (SPF Caw) mouse assessed as antagonism of reserpine-induced hypothermia administered via gavage 30 mins before reserpine challenge measured 4 hrs after reserpine treatment; assay type: functional; procedure, shortened: as §1
[3] = Orientative acute toxicity in po dosed ICEM:CET (SPF Caw) mouse administered via gavage measured for 60 mins after drug dosing by Irwin's test; assay type: organism-based; conditions: ICEM:CET (SPF Caw), in vivo
Procedure, shortened: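 Male ICEM:CET (SPF Caw) mice, 18-22 g. Oral gavage, suspended or dissolved in 0.5% Methocel at 0.1 mL/10 g body weight. Doses of at least 25, 50, 100, 200, 400 and 800 mg/kg, four animals per dose. Animals were observed closely for 60 min after dosing during Irwin's symptomatologic test, and an approximate LD50 was estimated.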

Mus musculus [4] = assay: Anticonvulsant activity in po dosed ICEM:CET (SPF Caw) mouse assessed as antagonism of pentylenetetrazole-induced flexor-extensor tonic convulsions administered via gavage 30 mins before pentylenetetrazole challenge; assay type: functional
Procedure, shortened: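 Male mice, 18-22 g, dosed orally by gavage in 0.5% Methocel (0.1 mL/10 g), starting at a 50 mg/kg screening dose, then graded doses. Pentylenetetrazole 130 mg/kg ip given 30 min later. Ten mice per dose and for controls. Dose preventing flexor-extensor tonic convulsions in 50% of animals read from dose-response curves (ED50).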

[5] = Mus musculus, ICEM:CET(SPF Caw), po, read-out: ED50

Structure (SMILES)	ED50 (Mus musculus [1]) [mg/kg]	ED50 (Mus musculus [2]; [5]) [mg/kg]	LD50 at 1 h [3] [mg/kg]	ED50 (Mus musculus [4]; [5]) [mg/kg]	ED50 (Mus musculus [2]) [mg/kg]	ED50 (Mus musculus [4]) [mg/kg]
CN(CC(=O)c1ccccc1)C1CN(C2c3ccccc3CCc3ccccc32)C1	15	> 25	> 800	46.8	–	–
CNCC1CN(C2c3ccccc3CCc3ccccc32)C1	> 25	> 25	200	> 50	–	–
c1ccc(CNC2CN(C3c4ccccc4CCc4ccccc43)C2)cc1	12	> 25	800	> 50	–	–
CC(C)NC1CN(C2c3ccccc3CCc3ccccc32)C1	6.5	8.5	200	23.3	–	–
CNC1CN(C2c3ccccc3C=Cc3ccccc32)C1	> 25	> 25	200	> 50	–	–
CC(Cc1ccccc1)NC1CN(C2c3ccccc3CCc3ccccc32)C1 (centres undefined)	> 25	> 25	> 800	> 50	–	–
C#CCN(CC#C)C1CN(C2c3ccccc3CCc3ccccc32)C1	> 25	21	> 800	38	–	–
CNC1CN(C2c3ccccc3CCc3ccccc32)C1	2.9	7.3	400	13.4	–	–
CN(C)C1CN(C2c3ccccc3COc3ccc(Cl)cc32)C1 (centres undefined)	> 25	> 25	100	> 50	–	–
CNC1(C)CN(C2c3ccccc3CCc3ccccc32)C1	> 25	> 25	200	44.6	–	–
c1ccc2c(c1)CCc1ccccc1C2N1CC(NC2CCCCC2)C1	> 25	> 25	400	> 50	–	–
OCCN1CCN(C2CN(C3c4ccccc4CCc4ccccc43)C2)CC1	> 25	> 25	400	31	–	–
CNCCN(C)C1c2ccccc2CCc2ccccc21	> 25	> 25	200	18	–	–
CNCC1CCN1C1c2ccccc2CCc2ccccc21 (centres undefined)	> 25	> 25	> 800	> 50	–	–
c1ccc2c(c1)CCc1ccccc1C2N1CC(n2ccnc2)C1	> 25	> 25	200	17.7	–	–
CC(C)(C)NC1CN(C2c3ccccc3CCc3ccccc32)C1	> 25	> 25	400	28.7	–	–
CN(C)CCC=C1c2ccccc2CCc2ccccc21.Cl [AMITRIPTYLINE HYDROCHLORIDE]	1.3	6.6	100	8	–	–
c1ccc2c(c1)CCc1ccccc1C2N1CC(N2CCOCC2)C1	17	> 25	> 800	46.9	–	–
CCNC1CN(C2c3ccccc3CCc3ccccc32)C1	10	12.5	200	16.7	–	–
CNC1CN(C2CCCCc3ccccc32)C1 (centres undefined)	> 25	> 25	400	48	–	–
CNC1CN(C2c3ccccc3CCc3ccc(Cl)cc32)C1 (centres undefined)	> 25	> 25	400	27.9	–	–
CNC1(c2ccccc2)CN(C2c3ccccc3CCc3ccccc32)C1	> 25	> 25	> 400	> 50	–	–
CC(=O)N(C)C1CN(C2c3ccccc3CCc3ccccc32)C1	> 25	> 25	400	28	–	–

Structure (SMILES)	ED50 (Mus musculus [1]) [mg/kg]	ED50 (Mus musculus [2]; [5]) [mg/kg]	LD50 at 1 h [3] [mg/kg]	ED50 (Mus musculus [4]; [5]) [mg/kg]	ED50 (Mus musculus [2]) [mg/kg]	ED50 (Mus musculus [4]) [mg/kg]
c1ccc2c(c1)CCc1ccccc1C2N1CCNCC1	24	> 25	50	> 50	–	–
CNC1CN(C2c3ccccc3CSc3ccc(OC)cc32)C1 (centres undefined)	21.8	> 25	400	> 50	–	–
CNC1CN(C(c2ccccc2)c2ccccc2)C1	3.5	> 25	200	9.6	–	–
CN(C)C1CN(C2c3ccccc3C3(CC3)c3ccccc32)C1	7.2	16.5	200	24.3	–	–
CNC1CN(C2c3ccccc3COc3ccccc32)C1 (centres undefined)	2.6	15	200	21.5	–	–
CN(C)C1CN(C2c3ccccc3CCc3ccc(Cl)cc32)C1 (centres undefined)	12.5	8.6	400	29.9	–	–
CN(C)C1CN(C2c3ccccc3CSc3ccc(Cl)cc32)C1 (centres undefined)	> 25	> 25	400	50	–	–
CNC1CN(C2c3ccccc3CSc3ccc(Cl)cc32)C1 (centres undefined)	> 25	> 25	400	> 50	–	–
CNC1CN(C2c3ccccc3COc3ccc(OC)cc32)C1 (centres undefined)	> 25	> 25	200	45.8	–	–
CCNC1CN(C2c3ccccc3COc3ccccc32)C1 (centres undefined)	4.8	22.2	200	25.3	–	–
CN(C(N)=O)C1CN(C2c3ccccc3CCc3ccccc32)C1	> 12.5	12.5	400	> 12.5	–	–
CNC1CN(C2c3ccccc3C3(CC3)c3ccccc32)C1	4.4	11.4	200	18.5	–	–
C#CC(C)(C)NC1CN(C2c3ccccc3CCc3ccccc32)C1	9	> 25	> 800	19.6	–	–
CNC1CN(C2c3ccccc3CCc3ccc(OC)cc32)C1 (centres undefined)	14	> 25	200	> 50	–	–
CNC1CCN(C2c3ccccc3CCc3ccccc32)C1 (centres undefined)	> 25	> 25	200	45	–	–
CNC1CN(C2c3ccccc3CSc3ccccc32)C1 (centres undefined)	12	> 25	200	14.7	–	–
CNC1CN(C2c3ccccc3COc3ccc(Cl)cc32)C1 (centres undefined)	> 25	> 25	100	15.4	–	–
CN(C)C1CN(C2c3ccccc3COc3ccccc32)C1 (centres undefined)	5.6	23	100	28.5	–	–
CN(C)C1CN(C2c3ccccc3CCc3ccccc32)C1	7	12.5	400	21.5	–	–
CNC1CN(C2c3ccccc3COc3ccccc32)C1.O=C(O)/C=C/C(=O)O (single isomer, unassigned; (+))	1	–	200	–	4.9	14
CNC1CN(C2c3ccccc3CCc3ccccc32)C1C (centres undefined)	9	10.5	400	25	–	–
CN(C)CCCN1c2ccccc2CCc2ccccc21.Cl [IMIPRAMINE HYDROCHLORIDE]	1.6	12.3	200	19.4	–	–
NC1CN(C2c3ccccc3CCc3ccccc32)C1	5	12	200	17	–	–

Source: ChEMBL document CHEMBL3227978, “Azetidine derivatives of tricyclic antidepressant agents” (J Med Chem, 1979)
